Source: PubChem BioAssay
The list is not random: actives were taken first. Their share in the collection is about 2%.
Granule exo inh = LAMP-1 surface exposure blockers, TALL-104 cells – cell-based, flow cytometry, MLPCN library, primary screen; AID 651702, 2012; inhibition, % at 10 µM; 360,000 compounds, 0.66% hits; TALL-104 LAMP-1 surface exposure; cells stimulated with thapsigargin and PMA;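 active = inhibition above about 55%, limit read from the data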
VLA-4 inh = inhibition in human VLA-4 binding assay, primary screen, VLA-4 allosteric modulator project, MLPCN library, flow cytometry, VLA-4 expressing cells; ligand binding flow cytometry; AID 2557, 2010; 330,000 compounds, 0.2% hits; inhibition, % (about 7 µM as worked out from the volumes in the protocol); in the data active = inhibition above about 50%
MT1-MMP act inh = blockers of MT1-MMP proenzyme processing, primary screen, HT1080 RFP-PRO-GFP cells, GFP/RFP fluorescence. GFP/RFP ratio fluorescence, overnight; percent of plate control window, DMSO zero. GFP/RFP ratio change, % at 20 µM. 360,000 compounds, 0.061% hits. AID 651647, 2012;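 active = GFP/RFP ratio change of at least 30% with cell ATP level not reduced by more than half and red fluorescence within 50% of control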
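Assay system: HT1080 RFP-PRO-GFP cells. Benchmarks: DMSO vehicle wells and RFP-L50D-GFP reporter cell wells. Times: overnight cell settling, then overnight compound exposure, 37 °C, 5% CO2. Compound: 20 µM single dose, 1% DMSO. Read-out basis: GFP/RFP fluorescence ratio.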
DAGLB inh = DAGLB lipase inhibitors, primary screen, biochemical, fluorescence, HTS; Diacylglycerol lipase-beta (Homo sapiens), Q8NCG7; HEK293T DAGLB membrane lysate, EnzChek fluorogenic substrate; inhibition, % at 5.17 µM; 340,000 compounds, 0.059% hits; AID 504411, 2011; in the data active = inhibition above about 34%;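 also: 0% = enzyme with vehicle and 100% = wells lacking enzyme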
ABCB6 inh 2 = ABCB6 transporter inhibitors, primary screen, K562-ABCB6 cells, flow cytometry, MLPCN library; AID 602162, 2011; K562-ABCB6 porphyrin accumulation, 1 h; hits give low values; 360,000 compounds, 0.19% hits; ATP-binding cassette sub-family B member 6 (Homo sapiens), Q9NP58; fluorescence ratio to DMSO, % at 10 µM;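 active = fluorescence ratio to DMSO below 75%, the collection mean minus 3 SD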;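 also: signal is porphyrin accumulated inside mitochondria; 100% equals median channel fluorescence of DMSO control wells; lower ratio means ABCB6 inhibition with less porphyrin fluorescence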
FGF22 binding = binders of human FGF22 protein, primary screen, FGF22 synaptogenesis inhibitor project, biophysical, thermal shift, single point; recombinant FGF22 thermal shift, SYPRO orange fluorescence; percent of sucrose octasulfate shift, DMSO zero; activity (Tm shift, normalised), % at 9.99 µM; Fibroblast growth factor 22 (Homo sapiens), Q9HCT0; 340,000 compounds, 1.5% hits;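 active = mean Tm shift, scaled 0 neutral to 100 positive control, at about 1.3% or above, every replicate too, limit read from the data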
Granule exo CP1 = inhibitors of lytic granule exocytosis, confirmation, TALL-104 cells, flow cytometry, Cherry Pick01; shares compounds with Granule exo inh; LAMP-1 externalization; stimulated with PMA plus thapsigargin; inhibition, % at 10 µM; 1,500 compounds, 11% hits; in the data active = inhibition above about 60%;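 also: 0% = stimulated vehicle wells and 100% = unstimulated wells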
Active calls of the source: *; / = no result given; ! = repeats disagree.

SMILES	Granule exo inh	VLA-4 inh	MT1-MMP act inh	DAGLB inh	ABCB6 inh 2	FGF22 binding	Granule exo CP1
CO[C@@H](CN(C)C(=O)c1ccc2c(c1)OCO2)[C@H](C)CN([C@H](C)CO)S(=O)(=O)c1ccc(C)cc1	/	/	/	/	/	0	/
COc1ccc(N(CC(=O)Nc2ccc(Cc3ccncc3)cc2)S(=O)(=O)c2ccccc2)cc1	36	16	-6	0	95	0	/
CCOc1ccc2c(c1)C(C)=CC(C)(C)N2S(=O)(=O)c1ccc(NC(C)=O)cc1	69*	17	18	-1	101	0	-12
COc1cc(/C=N/NC(=O)CCn2nnc3ccccc32)ccc1O	-1	-6	2	0	88	0	/
CCn1c2c(c3cc(OCC(C)C)ccc31)CCCC2=O	58*	14	-3	-13	91	0	-4
CCN(CC)S(=O)(=O)c1cccc(NC(=O)CCSc2ccc(Cl)cc2)c1	-2	-13	-4	-10	99	/	/
CN(C)C(=O)[C@H]1[C@H](CO)[C@H]2Cn3c(ccc(C4=CCCCC4)c3=O)[C@@H]1N2Cc1ccccc1F	/	/	/	/	/	0	/
Cc1ccc(-c2cc(C(=O)Nc3ccccc3C)c3ccccc3n2)o1	82*	-8	-6	6	103	/	-5
CC1(C2CC2)NC(=O)N(CC(=O)NCC(=O)Nc2ccc(F)c(F)c2F)C1=O (stereo not given)	56*	-11	-3	-1	101	0	-12
COc1ccc(NC(=O)N[C@@H]2CC[C@H](CCn3cc(-c4ccccn4)nn3)O[C@H]2CO)cc1	/	/	/	/	/	0	/
COc1ccc(NC(=O)N2C[C@H]3[C@@H](c4ccccc42)[C@@H](CO)N3C(=O)C2CCCC2)cc1	/	/	/	/	/	0	/
Cc1cccc(C(=O)Nc2c(C#N)c(C)c(C)n2Cc2ccccc2)c1	-1	3	-2	0	106	/	/
O=C(Nc1cccc2nsnc12)c1ccc(-c2cccc(Cl)c2)o1	92*	-10	-16	-8	126	/	-6
COc1ccc(C(O)(CCN2CCCCC2)C2CCCCC2)cc1 (stereo not given)	75*	5	-2	0	100	0	-12
C[C@@H]1CCCCO[C@@H](CN(C)Cc2ccccc2)[C@H](C)CN([C@@H](C)CO)C(=O)c2cc(N(C)C)ccc2O1	/	/	/	/	/	-1	/
O=C(c1cc(COc2c(F)cccc2F)on1)N1CCC(c2ccncc2)CC1	86*	5	-9	0	96	0	-15
COc1ccc(-c2cn(CC(=O)N3CCC4(CC3)C(=O)NCN4c3ccccc3)nn2)cc1OC	/	/	/	/	/	0	/
CCN=c1scc(C)n1/N=C/c1ccc(O)c(O)c1O	0	6	3	7	102	/	/
CCOc1cc(CNCCO)cc(Br)c1OCc1ccc(Cl)cc1	63*	30	-14	-2	94	/	-6
CC(=O)N1CCN(S(=O)(=O)c2cccc(C(=O)NCCC3=CCCCC3)c2)CC1	67*	11	-4	-1	97	0	-10
CCOC(=O)COc1ccccc1C(=O)c1cnn(-c2ccccc2)c1	62*	-11	0	-4	96	0	-9
C[C@@H](NC(=O)C[C@H]1C[C@@H]2c3cc(NS(C)(=O)=O)ccc3O[C@@H]2[C@H](CO)O1)c1ccccc1	/	/	/	/	/	0	/
N#Cc1c(Oc2ccc3ccccc3c2)sc(C(=O)c2ccccc2)c1N	42	-1	-18	-3	94	/	/
COC(=O)C[C@@H]1CC[C@H]2[C@H](COc3ccc(NS(=O)(=O)c4ccccc4Cl)cc3C(=O)N2C)O1	/	/	/	/	/	0	/
O=c1c2ccccc2sn1-c1ccc(F)cc1	8	23	-5	3	94	0	/
SMILES	Granule exo inh	VLA-4 inh	MT1-MMP act inh	DAGLB inh	ABCB6 inh 2	FGF22 binding	Granule exo CP1
CCCCc1ccc(NC(=O)CSc2nc(=O)n(CCN(CC)CC)c3c2CCCC3)cc1	82*	42	-1	0	100	-1	-2
CC(=O)c1c(C)n(-c2cccc(Cl)c2)c2ccc(O)cc12	81*	5	-14	0	86	0	-2
Cc1cncn1CCc1nc2c3ccccc3nc(SCC(=O)Nc3cccc(Cl)c3)n2n1	68*	41	3	2	97	/	81*
CCOC(=O)c1c(C)[nH]c(C(=O)COC(=O)CCSc2ccccc2)c1C	-2	-37	2	-6	105	/	/
CSc1cccc(NC(=S)N(CCCN2CCCC2)Cc2cccn2Cc2ccc(Cl)cc2)c1	93*	13	-8	-1	93	0	63*
CCOc1ccc(NC(=O)NC2(C(=O)NCc3ccco3)CCCCC2)cc1	1	6	-1	1	89	0	/
C1=C(c2sc3ccccc3c2-c2ccc(OCCN3CCOCC3)cc2)CCCC1	31	18	-8	-1	94	0	/
CCOC(=O)C1(Cc2cccc(OC)c2)CCN(C/C=C/c2ccccc2)CC1	64*	13	-5	-4	90	0	-12
Oc1c(CN2CCOCC2)ccc2ccccc12	86*	/	-9	2	94	-1	-12
c1ccc(CN2CCCC3(CCCN(Cc4nc(COc5ccccc5)no4)C3)C2)cc1 (stereo not given)	60*	-11	1	-12	100	/	-4
COc1ccc(CC(CN)c2ccccc2)cc1 (stereo not given)	58*	-11	0	-1	94	0	-8
Cc1noc(C)c1NC(=O)N(C)C[C@@H]1OCCCC[C@H](C)Oc2ccc(NS(=O)(=O)c3c(C)noc3C)cc2C(=O)N([C@H](C)CO)C[C@@H]1C	/	/	/	/	/	0	/
CCCc1ccc(S(=O)(=O)N(C)S(=O)(=O)c2ccc(F)cc2)cc1	70*	14	-1	-11	95	0	-13
CCN(CC)CCOC(=O)c1ccc(N/C=C(/C#N)c2nc(-c3ccc(OC)cc3)cs2)cc1	64*	-9	3	-2	437	0	66*
CC1=Nc2ccccc2/C1=C/c1c(N)n2c(S(=O)(=O)C(C)C)nsc2nc1=O	4	9	6	11	102	/	/
c1cc2c(cc1C1CCCCC1)c1c3n2CCCNC3CCC1 (stereo not given)	77*	17	-5	2	108	/	7
CCCS(=O)(=O)NC(=O)C1(C)CCCN(C(=O)COc2ccc(Cl)cc2Cl)C1 (stereo not given)	5	/	7	/	107	0	/
CCOC(=O)C1(CCCc2ccccc2)CCN(C(=O)COC)CC1	3	22	0	-1	88	0	/
